From ChEMBL document CHEMBL4052683, “The discovery of benzoxazine sulfonamide inhibitors of NaV1.7: Tools that bridge efficacy and target engagement” (Bioorg Med Chem Lett, 2017)

Experiments:
[1] = target: Sodium channel protein type 9 subunit alpha (Mus musculus, UniProt Q62205); experiment: Inhibition of mouse NaV1.7 by whole cell voltage clamp method
Summary of the method: (§1)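 PatchXpress electrophysiology was run with a protocol giving about 20% channel inactivation. At least four concentrations at half-log spacing were applied one at a time, with washout, current recovery and holding voltage reset between each. Data were pooled from at least 10 cells, with 2–3 points per concentration, and fitted with a 4-parameter Hill curve to give one IC50.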

[2] = target: Sodium channel protein type 10 subunit alpha (Rattus norvegicus, UniProt Q62968); experiment: Inhibition of NaV1.8 in rat DRG neurons assessed as reduction in tetrodotoxin-resistant sodium channel currents at holding potential of -140 mV by manual patch clamp electrophysiology assay
[3] = Tmax in mouse at 30 mg/kg, po by LC-MS/MS method; format: ADME, organism-based; conditions: in vivo
[4] = target: Sodium channel protein type 9 subunit alpha (Homo sapiens, UniProt Q15858); experiment: Inhibition of human NaV1.7 expressed in HEK293 cells at holding potential of -125 mV with test potentials to -10 mV by whole cell voltage clamp method; format: cell-based
[5] = Protein binding in mouse plasma at 5 uM by ultracentrifugation and LC-MS/MS method; format: ADME, cell-free; conditions: read-out: PPB (converted)
Mus musculus [6] = experiment: Analgesic activity in C57BL/6 mouse model of formalin-induced nociception behavior assessed as reduction in formalin-evoked paw lifting/licking at 30 mg/kg, po; format: functional
Summary of the method: (§2)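 Male C57BL/6 mice got 30, 60 or 100 mg/kg PO in 30% (w/v) hydroxypropyl β-cyclodextrin in water, pH 10.0 with KOH. Formalin (2%) was injected subcutaneously into the dorsal hind paw, and total phase II paw licking and lifting were scored. Morphine sulfate 3 mg/kg SC served as control. Unbound plasma concentration was divided by the mouse NaV1.7 IC50.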

Plasma [7] = experiment: Plasma concentration in C57BL/6 mouse model of formalin-induced nociception behavior at 60 mg/kg, po; format: ADME, organism-based; conditions: in vivo; summary of the method: as §2
[8] = Inhibition of cynomolgus monkey NaV1.7 by whole cell voltage clamp method; conditions: Macaca fascicularis; summary of the method: as §1
Plasma [9] = experiment: Unbound plasma concentration in C57BL/6 mouse model of formalin-induced nociception behavior at 30 mg/kg, po; format: ADME, organism-based; conditions: in vivo
Summary of the method: (§3)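 The formalin arm received 2% formalin subcutaneously into the dorsal hind paw, and total phase II licking and lifting was scored. The pruritus arm was dosed 120 min before histamine (8.15mM, intradermal, nape of neck), and scratch bouts were counted over 0-30 min. Unbound plasma concentration was determined at each dose.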

[10] = target: Sodium channel protein type 5 subunit alpha (Homo sapiens, UniProt Q14524); experiment: Inhibition of human NaV1.5 expressed in […] cells at holding potential of -125 mV with test potentials to -10 mV by whole cell voltage clamp method; format: cell-based
Chain of Sodium channel protein type 5 subunit alpha (Q14524 whole entry): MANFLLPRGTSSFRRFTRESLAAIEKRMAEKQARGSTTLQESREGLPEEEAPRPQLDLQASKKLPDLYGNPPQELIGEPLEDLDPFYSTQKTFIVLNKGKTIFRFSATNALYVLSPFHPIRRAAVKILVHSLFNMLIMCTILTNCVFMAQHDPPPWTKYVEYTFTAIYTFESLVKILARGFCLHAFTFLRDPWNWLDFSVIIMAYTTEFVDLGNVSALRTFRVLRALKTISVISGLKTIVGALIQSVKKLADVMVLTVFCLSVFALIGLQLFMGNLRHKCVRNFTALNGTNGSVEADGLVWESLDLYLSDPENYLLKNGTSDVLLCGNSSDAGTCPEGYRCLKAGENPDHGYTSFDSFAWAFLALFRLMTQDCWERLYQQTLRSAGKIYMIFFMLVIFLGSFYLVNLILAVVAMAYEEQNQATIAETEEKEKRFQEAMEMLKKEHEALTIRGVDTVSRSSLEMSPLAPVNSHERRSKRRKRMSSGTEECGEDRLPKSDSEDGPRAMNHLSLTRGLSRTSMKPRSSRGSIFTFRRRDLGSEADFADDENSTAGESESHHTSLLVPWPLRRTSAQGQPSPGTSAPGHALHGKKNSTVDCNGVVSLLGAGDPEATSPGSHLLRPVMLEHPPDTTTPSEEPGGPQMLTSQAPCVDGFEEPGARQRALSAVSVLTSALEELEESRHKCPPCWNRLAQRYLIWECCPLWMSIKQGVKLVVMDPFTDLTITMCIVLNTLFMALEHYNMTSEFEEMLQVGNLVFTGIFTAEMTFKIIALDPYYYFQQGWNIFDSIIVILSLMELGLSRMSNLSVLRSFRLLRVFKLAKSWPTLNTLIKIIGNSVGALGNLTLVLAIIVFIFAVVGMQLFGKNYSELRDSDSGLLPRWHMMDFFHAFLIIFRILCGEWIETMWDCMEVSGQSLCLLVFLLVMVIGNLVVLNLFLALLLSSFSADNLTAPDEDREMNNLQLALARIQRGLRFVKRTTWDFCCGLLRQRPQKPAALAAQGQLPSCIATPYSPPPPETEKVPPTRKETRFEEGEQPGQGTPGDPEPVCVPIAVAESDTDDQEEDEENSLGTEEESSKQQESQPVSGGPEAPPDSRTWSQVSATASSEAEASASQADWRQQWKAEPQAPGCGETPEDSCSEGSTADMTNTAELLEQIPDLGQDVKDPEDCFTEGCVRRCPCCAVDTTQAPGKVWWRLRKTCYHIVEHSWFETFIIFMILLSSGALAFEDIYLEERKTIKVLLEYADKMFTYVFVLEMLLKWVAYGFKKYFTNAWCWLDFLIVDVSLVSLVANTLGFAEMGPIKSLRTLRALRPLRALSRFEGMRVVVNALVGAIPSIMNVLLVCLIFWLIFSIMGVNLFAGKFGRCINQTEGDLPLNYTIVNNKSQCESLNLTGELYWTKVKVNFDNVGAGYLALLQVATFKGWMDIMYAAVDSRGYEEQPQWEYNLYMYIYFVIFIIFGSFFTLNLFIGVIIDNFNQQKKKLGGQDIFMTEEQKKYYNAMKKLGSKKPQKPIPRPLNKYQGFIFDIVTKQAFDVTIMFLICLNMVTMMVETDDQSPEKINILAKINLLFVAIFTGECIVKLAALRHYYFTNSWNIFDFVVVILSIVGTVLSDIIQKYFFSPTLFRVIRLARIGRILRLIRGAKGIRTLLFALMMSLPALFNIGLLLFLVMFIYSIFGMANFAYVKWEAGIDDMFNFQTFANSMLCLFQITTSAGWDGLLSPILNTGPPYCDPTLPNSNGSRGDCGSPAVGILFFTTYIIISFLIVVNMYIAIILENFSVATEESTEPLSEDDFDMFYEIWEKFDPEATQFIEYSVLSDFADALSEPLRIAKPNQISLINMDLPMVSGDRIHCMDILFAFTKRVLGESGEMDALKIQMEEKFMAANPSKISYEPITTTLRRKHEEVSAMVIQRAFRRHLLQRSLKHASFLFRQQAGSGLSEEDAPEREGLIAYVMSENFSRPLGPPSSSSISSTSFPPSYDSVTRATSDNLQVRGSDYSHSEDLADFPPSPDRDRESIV

[11] = Ratio of unbound plasma concentration in C57BL/6 mouse model of histamine-induced pruritus at 100 mg/kg, po to IC50 for mouse Nav1.7 by whole cell voltage clamp method; summary of the method: as §3
Plasma [12] = experiment: Unbound plasma concentration in C57BL/6 mouse model of formalin-induced nociception behavior at 100 mg/kg, po; format: ADME, organism-based; conditions: in vivo; summary of the method: as §3
Plasma [13] = experiment: Unbound plasma concentration in Sprague-Dawley rat model of formalin-induced nociception behavior at 30 mg/kg, po; format: ADME, organism-based; conditions: in vivo
Summary of the method: (§4)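 Total phase II formalin-induced flinches were scored. Unbound plasma concentration was determined at each dose and related to the rat NaV1.7 IC50.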

Mus musculus [14] = experiment: Analgesic activity in C57BL/6 mouse model of formalin-induced nociception behavior assessed as reduction in formalin-evoked paw lifting/licking at 60 mg/kg, po; format: functional; summary of the method: as §2
Mus musculus [15] = experiment: Analgesic activity in C57BL/6 mouse model of formalin-induced nociception behavior assessed as reduction in formalin-evoked paw lifting/licking at 30 to 100 mg/kg, po; format: functional, organism-based; summary of the method: as §2
[16] = Ratio of unbound plasma concentration in Sprague-Dawley rat model of formalin-induced nociception behavior at 10 mg/kg, po to IC50 for rat Nav1.7 by whole cell voltage clamp method; summary of the method: as §4
Mus musculus [17] = experiment: Anti-pruritic activity in C57BL/6 mouse model of histamine-induced pruritus assessed as reduction in histamine-induced scratching at 60 mg/kg, po dosed 120 mins before test; format: functional
Summary of the method: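 Male C57BL/6 mice got 30, 60 or 100 mg/kg PO in 30% hydroxypropyl β-cyclodextrin, pH 10.0, 120 min before the test. Histamine (8.15mM) was given intradermally to the nape of the neck just before testing, and scratch bouts were counted over 0–30 min. Diphenhydramine 30 mg/kg PO in water, 90 min before, served as control. Unbound plasma concentrations were measured.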

[18] = Volume of distribution in rat at 0.5 mg/kg, iv by LC-MS/MS method; format: ADME, organism-based; conditions: in vivo
[19] = Ratio of unbound plasma concentration in C57BL/6 mouse model of formalin-induced nociception behavior at 100 mg/kg, po to IC50 for mouse Nav1.7 by whole cell voltage clamp method; summary of the method: as §2
Rattus norvegicus [20] = experiment: Unbound clearance in rat at 0.5 mg/kg, iv by LC-MS/MS method; format: ADME, organism-based; conditions: in vivo
Summary of the method: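 Male rats given 0.5 mg/kg intravenously as a solution in DMSO. Unbound clearance was calculated as rat clearance divided by unbound fraction, with unbound fraction determined by equilibrium dialysis.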

[21] = Ratio of unbound plasma concentration in Sprague-Dawley rat model of formalin-induced nociception behavior at 100 mg/kg, po to IC50 for rat Nav1.7 by whole cell voltage clamp method; summary of the method: as §4
Plasma [22] = experiment: Plasma concentration in Sprague-Dawley rat model of formalin-induced nociception behavior at 30 mg/kg, po; format: ADME, organism-based; conditions: in vivo
Summary of the method: (§5)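 Sprague Dawley rats got 10, 30 or 100 mg/kg PO in 30% (w/v) hydroxypropyl β-cyclodextrin, pH 10.0 with KOH. Total phase II formalin-induced flinches were counted. Morphine sulfate 2 mg/kg SC served as control. Unbound plasma levels were measured and compared with the rat NaV1.7 IC50.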

Plasma [23] = experiment: Unbound plasma concentration in Sprague-Dawley rat model of formalin-induced nociception behavior at 10 mg/kg, po; format: ADME, organism-based; conditions: in vivo; summary of the method: as §4
[24] = Apparent permeability in MDCK vector control cells at 5 uM; conditions: dog
[25] = Half life in mouse at 30 mg/kg, po by LC-MS/MS method; format: ADME, organism-based; conditions: in vivo
Rattus norvegicus [26] = experiment: Analgesic activity in Sprague-Dawley rat model of formalin-induced nociception behavior assessed as reduction in formalin-evoked paw flinching at 10 to 100 mg/kg, po; format: functional, organism-based; summary of the method: as §5
[27] = Clearance in pooled human liver microsomes at 1 uM in presence of NADPH by LC-MS/MS method; format: ADME, microsome; conditions: read-out: CLH
Plasma [28] = experiment: Unbound plasma concentration in C57BL/6 mouse model of histamine-induced pruritus at 60 mg/kg, po; format: ADME, organism-based; conditions: in vivo; summary of the method: as §3
[29] = Tmax in rat at 10 mg/kg, po by LC-MS/MS method; format: ADME, organism-based; conditions: in vivo
[30] = Clearance in pooled rat liver microsomes at 1 uM in presence of NADPH by LC-MS/MS method; format: ADME, microsome; conditions: read-out: CLH
[31] = Half life in rat at 0.5 mg/kg, iv by LC-MS/MS method; format: ADME, organism-based; conditions: in vivo
Summary of the method: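 Male rats got 0.5 mg/kg IV as a DMSO solution. Unbound clearance was taken as rat clearance divided by the unbound fraction from equilibrium dialysis.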

Chain of Sodium channel protein type 9 subunit alpha (Mus musculus, UniProt Q62205) (Q62205 whole entry): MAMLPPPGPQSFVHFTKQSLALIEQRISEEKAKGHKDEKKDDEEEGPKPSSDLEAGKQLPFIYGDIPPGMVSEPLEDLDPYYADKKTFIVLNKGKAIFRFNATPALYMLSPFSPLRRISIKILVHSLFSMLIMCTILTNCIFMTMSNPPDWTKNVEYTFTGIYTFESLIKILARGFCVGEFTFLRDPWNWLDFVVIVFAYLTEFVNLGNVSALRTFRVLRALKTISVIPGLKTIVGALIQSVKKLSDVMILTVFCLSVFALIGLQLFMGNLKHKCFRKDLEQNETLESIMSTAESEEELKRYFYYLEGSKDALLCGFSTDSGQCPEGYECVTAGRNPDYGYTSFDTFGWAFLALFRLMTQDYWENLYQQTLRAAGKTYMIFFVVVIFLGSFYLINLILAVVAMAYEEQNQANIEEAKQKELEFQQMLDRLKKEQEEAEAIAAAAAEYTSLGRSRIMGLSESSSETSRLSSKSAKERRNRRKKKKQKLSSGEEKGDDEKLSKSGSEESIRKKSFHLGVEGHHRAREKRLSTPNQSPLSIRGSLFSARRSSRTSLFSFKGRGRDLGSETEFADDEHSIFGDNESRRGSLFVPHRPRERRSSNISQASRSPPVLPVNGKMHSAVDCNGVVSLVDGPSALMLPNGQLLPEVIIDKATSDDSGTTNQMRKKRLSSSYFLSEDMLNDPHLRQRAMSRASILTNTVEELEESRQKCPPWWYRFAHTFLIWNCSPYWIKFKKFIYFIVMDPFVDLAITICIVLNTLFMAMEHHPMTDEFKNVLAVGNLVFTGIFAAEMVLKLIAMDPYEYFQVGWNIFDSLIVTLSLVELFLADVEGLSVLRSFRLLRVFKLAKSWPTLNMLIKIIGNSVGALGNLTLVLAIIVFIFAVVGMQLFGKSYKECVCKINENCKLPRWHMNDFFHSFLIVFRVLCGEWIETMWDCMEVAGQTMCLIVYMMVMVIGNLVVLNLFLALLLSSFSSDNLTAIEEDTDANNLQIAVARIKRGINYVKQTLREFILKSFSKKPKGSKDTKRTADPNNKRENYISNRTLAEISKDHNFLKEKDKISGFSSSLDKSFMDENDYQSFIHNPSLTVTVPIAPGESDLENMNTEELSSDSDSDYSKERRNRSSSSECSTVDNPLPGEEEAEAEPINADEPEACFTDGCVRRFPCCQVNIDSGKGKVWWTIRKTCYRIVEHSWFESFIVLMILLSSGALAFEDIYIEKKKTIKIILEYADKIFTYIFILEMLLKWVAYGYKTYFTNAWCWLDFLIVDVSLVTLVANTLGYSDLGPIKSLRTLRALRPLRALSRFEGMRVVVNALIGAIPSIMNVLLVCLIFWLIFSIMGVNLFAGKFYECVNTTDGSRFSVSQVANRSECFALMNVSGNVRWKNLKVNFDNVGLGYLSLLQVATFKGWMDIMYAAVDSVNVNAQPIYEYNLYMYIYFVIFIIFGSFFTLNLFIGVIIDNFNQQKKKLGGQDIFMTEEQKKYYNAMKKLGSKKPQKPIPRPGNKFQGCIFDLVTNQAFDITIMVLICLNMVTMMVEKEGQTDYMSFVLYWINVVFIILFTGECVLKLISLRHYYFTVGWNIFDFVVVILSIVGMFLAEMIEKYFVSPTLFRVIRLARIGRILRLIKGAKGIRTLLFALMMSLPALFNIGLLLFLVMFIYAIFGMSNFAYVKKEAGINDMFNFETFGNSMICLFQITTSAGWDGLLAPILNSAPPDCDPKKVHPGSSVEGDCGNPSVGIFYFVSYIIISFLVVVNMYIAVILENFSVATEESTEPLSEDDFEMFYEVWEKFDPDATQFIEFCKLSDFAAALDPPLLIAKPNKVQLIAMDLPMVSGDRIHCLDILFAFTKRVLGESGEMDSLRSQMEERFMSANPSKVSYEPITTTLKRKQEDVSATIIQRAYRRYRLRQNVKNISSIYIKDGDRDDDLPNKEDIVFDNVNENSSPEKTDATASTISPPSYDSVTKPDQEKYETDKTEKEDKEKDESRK

IC50 [1]: 60 nM
Tmax [3]: 2 h
IC50 [4]: 140 nM
fraction unbound at 5 µM [5]: 0.006
concentration (Plasma [7]): 100000 nM
IC50 [8]: 370 nM
Cp(f) (Plasma [9]): 300 nM
Cp(f) (Plasma [12]): 920 nM
Cp(f) (Plasma [13]): 65 nM
Vd [18]: 2.5 L/kg
CL free (Rattus norvegicus [20]): 650 mL/min/kg
concentration (Plasma [22]): 4200 nM
Cp(f) (Plasma [23]): 27 nM
Papp at 5 µM [24]: 19 ×10⁻⁶ cm/s
half-life [25]: 7.1 h
microsomal CLint at 1 µM [27]: < 14 µL/min/mg
Cp(f) (Plasma [28]): 660 nM
Tmax [29]: 6.7 h
microsomal CLint at 1 µM [30]: < 14 µL/min/mg
half-life [31]: 3.6 h
Compound: N#Cc1cc(C(F)(F)F)ccc1N1CCOc2cc(S(=O)(=O)Nc3nccs3)c(F)cc21
IC50 [2]: > 30000 nM
MPE (Mus musculus [6]): 5%
IC50 [10]: 320 to 330 nM
Ratio [11]: 11
MPE (Mus musculus [14]): 45%
inhibition (Mus musculus [15]): Dose-dependent effect
Ratio [16]: 0.5
MPE (Mus musculus [17]): 71%
Ratio [19]: 16
Ratio [21]: 3.6
inhibition (Rattus norvegicus [26]): Dose-dependent effect
